Laboratory results: ChEMBL document CHEMBL5154639, “Anti-schistosomal activities of quinoxaline-containing compounds: From hit identification to lead optimisation” (Eur J Med Chem, 2021)
pEC50: −log10 of the molar value. Calls of active or inactive are those of the source.

Legend:
Schistosoma mansoni [1] = experiment: Antischistosomal activity against Schistosoma mansoni Puerto-Rican schistosomula assessed as inhibition of parasite motility at 50 uM measured after 72 hrs; format: functional, organism-based
Outline: (§1)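 Mechanically transformed schistosomula, 120 per well, incubated with compound at 37°C, 5% CO2 for 72 h, at single concentrations (10, 50 µM) or two-fold titrations (0.313–10 µM). Controls were auranofin 10 µM and 0.625% DMSO. Motility and phenotype were scored by automated high-content imaging, and EC50 was taken from two or three replicate titrations.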

Schistosoma mansoni [2] = experiment: Antischistosomal activity against adult stage of Schistosoma mansoni assessed as cessation of worm motility at 6.25 to 12.5 uM measured after 72 hrs; format: functional, organism-based; settings: dose 6.25-12.5 µM
Outline: (§2)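 7-week adult worm pairs, 1–3 pairs per well in duplicate, in DMEM with 10% FCS, L-glutamine and antibiotics, incubated 72 h at 37°C, 5% CO2. Concentrations were 0.78–50 µM in 0.5% DMSO, with some titrations at 0.0095–10 or 0.0095–5 µM. Controls were 0.5% DMSO and praziquantel 10 µM. Motility was measured by digital image analysis, and eggs were collected, formalin-fixed and counted.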

Schistosoma mansoni [3] = experiment: Antischistosomal activity against adult stage of Schistosoma mansoni assessed as cessation of worm motility at 3.15 uM measured after 72 hrs; format: functional; outline: as §2
[4] = Drug uptake in cytoplasm of human TK6 cells by fluorescence based analysis; format: ADME, subcellular
Outline: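 Compound autofluorescence was recorded alongside γH2AX and p53 during imaging flow cytometry of TK6 cells treated for 24 h at 0.5–4 µM and fixed with lysis solution.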

Schistosoma mansoni [5] = experiment: Antischistosomal activity against juvenile stage of Schistosoma mansoni assessed as increased granularity with reduced movement at 0.156 uM measured after 72 hrs by PI staining based analysis; format: functional, organism-based
Outline: (§3)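 Juvenile worms, 20–25 per well, exposed to 10–0.156 µM for 72 h at 37°C, 5% CO2. Controls were 1.25% DMSO, and PZQ and AUR at 15 µM. Motility and phenotype were scored on an adapted WHO-TDR 0–4 scale. Viability was measured by 15 min staining with 2 µg/ml propidium iodide, imaged, and reported as the percentage of PI-positive worms per well.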

[6] = Genotoxicity against human TK6 cells assessed as […] in micronuclei formation at 4 uM measured after 24 hrs; format: toxicity, cell-based; settings: tk6, 24 h
Outline: (§4)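 TK6 cells, about 2×10^5/ml in RPMI with 10% horse serum, treated 24 h without recovery at 0.5, 2 and 4 µM. Controls were 1% DMSO, MMS 45.4 µM and carbendazim 8.4 µM. Cells were fixed, permeabilized and stained for γH2AX, p53 and DRAQ5, then imaged by flow cytometry. Micronuclei were scored by neural network as %MNi in mononucleated cells. Biomarkers were expressed as fold change, with 1.5-fold as cut-off. Three experiments.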

Schistosoma mansoni [7] = experiment: Antischistosomal activity against Schistosoma mansoni assessed as inhibition of miracidial to sporocyst transformation measured after 48 hrs; format: functional, organism-based; settings: dose 0.5-5 µM, DDE = dose-dependent effect
Outline: (§5)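 Miracidia hatched from eggs by light exposure in artificial river water, then washed in CBSS. Set up in CBSS with compound, usually 0.5, 2, 5, 10 and 50 µM, in duplicate, with 1% DMSO as negative control. After 48 h at 26°C, dead, fully transformed and partially transformed larvae were counted.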

Schistosoma mansoni [8] = experiment: Antischistosomal activity against adult stage of Schistosoma mansoni assessed as inhibition of oviposition at 0.0024 to 10 uM measured after 72 hrs; format: functional, organism-based; settings: dose 0.0095-10 µM, in the assay text read “0.0095 to 10 uM” for “0.0024 to 10 uM”; outline: as §2
Schistosoma mansoni [9] = experiment: Antischistosomal activity against adult stage of Schistosoma mansoni assessed as inhibition of oviposition at 0.0095 to 10 uM measured after 72 hrs; format: functional, organism-based; settings: dose 0.0095-10 µM; outline: as §2
Schistosoma japonicum [10] = experiment: Antischistosomal activity against adult stage of Schistosoma japonicum assessed as inhibition of parasite motility at 100 nM measured after 48 hrs by microscopic method; format: functional, organism-based
Outline: (§6)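 Adult males (Egyptian isolate for S. haematobium, hamster-derived; Philippine isolate for S. japonicum, mouse-derived), about 5 per well in Basch 169 medium with antibiotics and 4% FBS, acclimated overnight at 37°C, 5% CO2. Compound added at 100 nM final in DMSO. Shape, density and motility scored by microscope with constrained descriptors at 5, 24, 48 and 72 h. Triplicate, sometimes duplicate.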

TK6 [11] = experiment: Induction of cell cycle arrest in human TK6 cells assessed as accumulation of cells at G2/M phase at 2 to 4 uM; format: toxicity, cell-based; settings: tk6, 4 µM, dose 2-4 µM
TK6 [12] = experiment: Cytotoxicity against human TK6 cells assessed as increase in mitotic arrest at 4 uM measured after 24 hrs; format: toxicity, cell-based; settings: tk6, 24 h
Schistosoma mansoni [13] = experiment: Antischistosomal activity against adult stage of Schistosoma mansoni assessed as cessation of worm motility at 0.0095 to 10 uM measured after 72 hrs; format: functional, organism-based; settings: dose 0.0095-10 µM; outline: as §2
Schistosoma mansoni [14] = experiment: Antischistosomal activity against Schistosoma mansoni assessed as parasite death at 10 to 50 uM measured after 48 hrs; format: functional, organism-based; settings: dose 10-50 µM; outline: as §5
[15] = Genotoxicity against human TK6 cells assessed as induction of DNA damage by measuring gammaH2AX level at 0.5 to 4 uM measured after 24 hrs; format: toxicity, cell-based; settings: tk6, 24 h, dose 0.5-4 µM; outline: as §4
[16] = Genotoxicity against human TK6 cells assessed as induction of DNA damage by measuring nuclear p53 content at 0.5 to 4 uM measured after 24 hrs; format: toxicity, cell-based; settings: tk6, 24 h, dose 0.5-4 µM; outline: as §4
Schistosoma mansoni [17] = experiment: Antischistosomal activity against juvenile stage of Schistosoma mansoni assessed as parasite death at 1.25 to 10 uM measured after 72 hrs by PI staining based analysis; format: functional, organism-based; settings: dose 1.25-10 µM; outline: as §3
[18] = Genotoxicity against human TK6 cells assessed as […] in micronuclei formation at 0.5 to 2 uM measured after 24 hrs; format: toxicity, cell-based; settings: tk6, 24 h, dose 0.5-2 µM; outline: as §4
[19] = Selectivity index, ratio of CC50 for human HepG2 cells measured after 72 hrs to EC50 for antischistosomal activity against adult stage of Schistosoma mansoni measured after 72 hrs; format: toxicity; settings: read-out: Ratio CC50/EC50
Schistosoma mansoni [20] = experiment: Antischistosomal activity against Schistosoma mansoni Puerto-Rican schistosomula assessed as inhibition of parasite motility measured after 72 hrs; format: functional, organism-based; outline: as §1
[21] = Cytotoxicity against human HepG2 cells assessed as reduction in cell viability incubated for 24 hrs by MTT assay; format: toxicity, cell-based
Outline: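 HepG2 seeded at 2×10^4 cells/well, then after 24 h exposed to 1–200 µM (seven concentrations) for 24 h at 37°C. Controls were 1.25% DMSO and 1% Triton X-100. MTT absorbance was read at 570 nm. Triplicates in three experiments; CC50 by non-linear regression of normalized log-dose curves.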

[22] = Selectivity index, ratio of CC50 for human HepG2 cells measured after 72 hrs to EC50 for antischistosomal activity against Schistosoma mansoni Puerto-Rican schistosomula measured after 72 hrs; format: toxicity; settings: read-out: Ratio CC50/EC50
Schistosoma mansoni [23] = experiment: Antischistosomal activity against adult stage of Schistosoma mansoni assessed as inhibition of parasite motility measured after 72 hrs; format: functional, organism-based; outline: as §2
[24] = Cytotoxicity against human HepG2 cells assessed as reduction in cell viability incubated for 72 hrs by MTT assay; format: toxicity, cell-based
Schistosoma mansoni [25] = experiment: Antischistosomal activity against Schistosoma mansoni Puerto-Rican schistosomula assessed as phenotypic changes measured after 72 hrs; format: functional, organism-based; outline: as §1
Schistosoma haematobium = experiment: Antischistosomal activity against Schistosoma haematobium assessed as inhibition of parasite movement at 100 nM measured after 24 to 72 hrs by microscopic method; format: functional, organism-based; settings: time 24-72 hrs; outline: as §6
Schistosoma japonicum [26] = experiment: Antischistosomal activity against adult stage of Schistosoma japonicum assessed as inhibition of parasite motility at 100 nM measured after 24 to 72 hrs by microscopic method; format: functional, organism-based; settings: time 24-72 hrs; outline: as §6
Schistosoma japonicum [27] = experiment: Antischistosomal activity against adult stage of Schistosoma japonicum assessed as parasite death at 100 nM measured after 72 hrs by microscopic method; format: functional, organism-based; outline: as §6
Schistosoma mansoni [28] = experiment: Antischistosomal activity against adult stage of Schistosoma mansoni assessed as absence of body/gut movement, plate detachment and severe damage to the tegument at 25 to 50 uM measured after 72 hrs; format: functional, organism-based; settings: dose 25-50 µM; outline: as §2
Schistosoma mansoni [29] = experiment: Antischistosomal activity against adult stage of Schistosoma mansoni assessed as inhibition of in vitro laid eggs production at 12.5 uM measured after 72 hrs; format: functional, organism-based; outline: as §2

SMILES: Clc1ccc(Nc2nc3ccc(N4CCCC4)cc3nc2Nc2ccc(Cl)c(Cl)c2)cc1Cl
- Activity (Schistosoma mansoni [1]): Active

SMILES: COC(=O)c1ccc(Nc2nc3ccc([N+](=O)[O-])cc3nc2Nc2ccc(C(=O)OC)cc2)cc1
- Activity (Schistosoma mansoni [2]): Active

SMILES: O=[N+]([O-])c1ccc2nc(Nc3ccccc3)c(Nc3ccccc3)nc2c1
- Activity (Schistosoma mansoni [3]): 100%
- Activity (Schistosoma mansoni [2]): Active

SMILES: O=[N+]([O-])c1ccc2nc(Nc3ccc(Cl)c(Cl)c3)c(Nc3ccc(Cl)c(Cl)c3)nc2c1
- Drug uptake [4]: Active
- Activity (Schistosoma mansoni [5]): Active
- Activity [6]: Toxic
- Activity (Schistosoma mansoni [7]): Dde
- Activity (Schistosoma mansoni [8]): Active
- Activity (Schistosoma mansoni [9]): Active
- Activity (Schistosoma japonicum [10]): Active
- Activity (TK6 [11]): Toxic
- Activity (TK6 [12]): Toxic
- Activity (Schistosoma mansoni [13]): Active
- Activity (Schistosoma mansoni [14]): Active
- Activity [15]: Non-Toxic
- Activity [16]: Non-Toxic
- Activity (Schistosoma mansoni [17]): Active
- Activity (Schistosoma mansoni [2]): Active
- Activity [18]: Non-Toxic

SMILES: Brc1ccc(Nc2nc3ccccc3nc2Nc2ccc(Br)cc2)cc1
- selectivity ratio at 72 h [19]: 28.6
- pEC50 (Schistosoma mansoni [20]): 5.92
- CC50 at 24 h [21]: 7.12 µM
- selectivity ratio at 72 h [22]: 1.9
- pEC50 (Schistosoma mansoni [23]): 6.79
- CC50 at 72 h [24]: 4.64 µM
- pEC50 (Schistosoma mansoni [25]): 5.44

SMILES: Cc1cccc(Nc2nc3ccc([N+](=O)[O-])cc3nc2Nc2cccc(C)c2)c1
- Activity (Schistosoma mansoni [2]): Active

SMILES: O=[N+]([O-])c1ccc2nc(Nc3cccc(Cl)c3)c(Nc3cccc(Cl)c3)nc2c1
- Activity (Schistosoma japonicum [10]): Active

SMILES: O=[N+]([O-])c1ccc2nc(Nc3cccc(C(F)(F)F)c3)c(Nc3cccc(C(F)(F)F)c3)nc2c1
- Activity (Schistosoma haematobium): Active
- Activity (Schistosoma japonicum [10]): Active

SMILES: O=[N+]([O-])c1ccc2nc(Nc3cc(F)cc(C(F)(F)F)c3)c(Nc3cc(F)cc(C(F)(F)F)c3)nc2c1
- Activity (Schistosoma mansoni [8]): Active

SMILES: Cc1ccc(Nc2nc3ccccc3nc2Nc2ccc(C)c(C)c2)cc1C
- Activity (Schistosoma mansoni [2]): Active

SMILES: O=[N+]([O-])c1ccc2nc(Nc3cc(C(F)(F)F)ccc3F)c(Nc3cc(C(F)(F)F)ccc3F)nc2c1
- Activity (Schistosoma mansoni [8]): Active
- Activity (Schistosoma haematobium): Active
- Activity (Schistosoma japonicum [26]): Active
- Activity (Schistosoma japonicum [27]): Active

SMILES: O=[N+]([O-])c1ccc2nc(Nc3ccc(Cl)cc3)c(Nc3ccc(Cl)cc3)nc2c1
- Activity (Schistosoma japonicum [10]): Active

SMILES: O=[N+]([O-])c1ccc2nc(Nc3ccc(C(F)(F)F)cc3)c(Nc3ccc(C(F)(F)F)cc3)nc2c1
- Activity (Schistosoma haematobium): Active
- Activity (Schistosoma japonicum [26]): Active
- Activity (Schistosoma japonicum [27]): Active

SMILES: c1ccc(/N=c2\sc3ccccc3s\c2=N\c2ccccc2)cc1
- Activity (Schistosoma mansoni [28]): Active
- Activity (Schistosoma mansoni [29]): Active

SMILES: FC(F)(F)c1cccc(Nc2nc3ccccc3nc2Nc2cccc(C(F)(F)F)c2)c1
- Activity (Schistosoma mansoni [3]): 100%
- Activity (Schistosoma mansoni [2]): Active

SMILES: O=C(C1CCCCC1)N1CC(=O)N2CCc3ccccc3C2C1 (stereo not drawn)
- Activity (Schistosoma mansoni [8]): Active
- Activity (Schistosoma mansoni [9]): Active
- Activity (Schistosoma mansoni [13]): Active
